This is an account of results in ChEMBL document CHEMBL1142874, “Design and synthesis of anticonvulsants from a combined phthalimide-GABA-anilide and hydrazone pharmacophore” (Eur J Med Chem, 2007).

Active and inactive are the calls of the source. The rule behind the calls is not given here.

The test system of one data set is Mus musculus. The data set is described as follows: Anticonvulsant activity against intraperitoneal picrotoxin-induced seizure in Albino CF1 mouse at 300 mg/kg, ip after 4 hrs. Format: functional, organism-based. Set-up: dose 300 mg/kg.
Conditions: not given
Put shortly: (§1)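 Mice received the test compound by intraperitoneal injection at 30, 100 or 300 mg/kg. They were then challenged with intraperitoneal picrotoxin and scored for anticonvulsant protection 0.5 h or 4 h after dosing. The value recorded is the lowest dose that protected half or more of the mice. A dash means no activity up to 300 mg/kg.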
On to `Cc1ccc(C)c(NC(=O)CCCN2C(=O)c3ccccc3C2=O)c1`, for which the outcome was inactive.

As to `O=C(CCCN1C(=O)c2ccccc2C1=O)Nc1ccccc1Br`, the outcome was Active.

For `C/C(=N/NC(=O)CCCN1C(=O)c2ccccc2C1=O)c1ccc(O)cc1`, the outcome was inactive.

`CC/C(C)=N/NC(=O)CCCN1C(=O)c2ccccc2C1=O`: the outcome was inactive.

For `C/C(=N/NC(=O)CCCN1C(=O)c2ccccc2C1=O)c1cccc(N)c1`, the outcome was inactive.

As for `CCC1(C)CC(=O)NC1=O` (configuration not stated) [ETHOSUXIMIDE], the outcome was inactive.

As to `Cc1ccc(NC(=O)CCCN2C(=O)c3ccccc3C2=O)cc1`, the outcome was inactive.

As for `O=C(CCCN1C(=O)c2ccccc2C1=O)Nc1cccc(F)c1`, the outcome was Active.

For another data set, the system named is Mus musculus. The data set is described as follows: Anticonvulsant activity against subcutaneous strychnine-induced seizure in Albino CF1 mouse at 300 mg/kg, ip after 0.5 hrs. Format: functional, organism-based. Set-up: dose 300 mg/kg.
Conditions: not given
Put shortly: (§2)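 Test compounds given i.p. to mice at 0.01 mL/g, at 30, 100 or 300 mg/kg. The seizure challenge followed at 0.5 h and at 4 h after dosing. The value recorded is the lowest dose that protected half or more of the mice. Where no activity was seen, the maximum dose given was 300 mg/kg.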
In the case of `Cc1ccc(C)c(NC(=O)CCCN2C(=O)c3ccccc3C2=O)c1`, the outcome was Active.

Consider `O=C(CCCN1C(=O)c2ccccc2C1=O)Nc1ccccc1Br`, for which the result was inactive.

On to `CC/C(C)=N/NC(=O)CCCN1C(=O)c2ccccc2C1=O`, for which the result was inactive.

As for `C/C(=N/NC(=O)CCCN1C(=O)c2ccccc2C1=O)c1cccc(N)c1`, the result was inactive.

With `CCC1(C)CC(=O)NC1=O` (configuration not stated) [ETHOSUXIMIDE], the outcome was inactive.

As to `Cc1ccc(NC(=O)CCCN2C(=O)c3ccccc3C2=O)cc1`, the outcome was Active.

As for `O=C(CCCN1C(=O)c2ccccc2C1=O)Nc1cccc(F)c1`, the result was Active.

Another data set concerns Mus musculus. The data set is described as follows: Anticonvulsant activity in Albino CF1 mouse upto 300 mg/kg, ip in maximal electroshock seizure test.
Conditions: not given
Also on record: dose 300 mg/kg. Format: functional, organism-based. Put shortly:
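Mice dosed i.p. (0.01 mL/g) at 30, 100 and 300 mg/kg. Electroshock challenge run 30 min and 4 h after dosing.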
Consider `Cc1ccc(C)c(NC(=O)CCCN2C(=O)c3ccccc3C2=O)c1`, for which the outcome was inactive.

Take `O=C(CCCN1C(=O)c2ccccc2C1=O)Nc1ccccc1Br`: the outcome was inactive.

As to `C/C(=N/NC(=O)CCCN1C(=O)c2ccccc2C1=O)c1ccc(O)cc1`, the result was inactive.

Regarding `CC/C(C)=N/NC(=O)CCCN1C(=O)c2ccccc2C1=O`, the outcome was inactive.

In the case of `C/C(=N/NC(=O)CCCN1C(=O)c2ccccc2C1=O)c1cccc(N)c1`, the outcome was inactive.

On to `CCC1(C)CC(=O)NC1=O` (configuration not stated) [ETHOSUXIMIDE], for which the result was inactive.

In the case of `Cc1ccc(NC(=O)CCCN2C(=O)c3ccccc3C2=O)cc1`, the outcome was inactive.

In the case of `O=C(CCCN1C(=O)c2ccccc2C1=O)Nc1cccc(F)c1`, the outcome was inactive.

A further data set concerns Mus musculus. Briefly: Anticonvulsant activity against intraperitoneal picrotoxin-induced seizure in Albino CF1 mouse at 100 mg/kg, ip after 0.5 hrs. The class given is functional, organism-based. Also on record: dose 100 mg/kg.
Conditions: not given
Put shortly: as §1
For the compound `O=C(CCCN1C(=O)c2ccccc2C1=O)Nc1ccccc1Br`, the outcome was Active.

Take `C/C(=N/NC(=O)CCCN1C(=O)c2ccccc2C1=O)c1ccc(O)cc1`: the outcome was Active.

The subject of the next data set is Mus musculus. Briefly: Neurotoxicity in Albino CF1 mouse at 100 mg/kg, ip after 0.5 hrs by Rotarod test. Also on record: dose 100 mg/kg, route intraperitoneal. Format: toxicity, organism-based. The conditions noted are these: in vivo. Put shortly: (§3)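 Rotarod test in mice pre-trained to stay on the rod for two consecutive 90 s trials. Compounds given i.p. at 30, 100 or 300 mg/kg, with testing at 0.5 h and 4 h. Deficit was scored as failure to keep balance on the rod for 1 min in each of three trials. The value recorded is the lowest dose affecting half or more of the mice.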
Take `Cc1ccc(C)c(NC(=O)CCCN2C(=O)c3ccccc3C2=O)c1`: the result was Active.

Another data set relates to Mus musculus. Briefly: Anticonvulsant activity against subcutaneous pentylenetetrazole-induced seizure in Albino CF1 mouse at 300 mg/kg, ip after 4 hrs.
Conditions: not given
Set-up: dose 300 mg/kg. Format: functional, organism-based. Put shortly: as §2
With `Cc1ccc(C)c(NC(=O)CCCN2C(=O)c3ccccc3C2=O)c1`, the result was inactive.

`O=C(CCCN1C(=O)c2ccccc2C1=O)Nc1ccccc1Br`: the result was inactive.

As to `C/C(=N/NC(=O)CCCN1C(=O)c2ccccc2C1=O)c1ccc(O)cc1`, the result was inactive.

In the case of `CC/C(C)=N/NC(=O)CCCN1C(=O)c2ccccc2C1=O`, the result was inactive.

For the compound `C/C(=N/NC(=O)CCCN1C(=O)c2ccccc2C1=O)c1cccc(N)c1`, the result was inactive.

For `CCC1(C)CC(=O)NC1=O` (configuration not stated) [ETHOSUXIMIDE], the outcome was inactive.

`Cc1ccc(NC(=O)CCCN2C(=O)c3ccccc3C2=O)cc1`: the result was inactive.

For `O=C(CCCN1C(=O)c2ccccc2C1=O)Nc1cccc(F)c1`, the outcome was inactive.

A further data set concerns Mus musculus. The data set is described as follows: Neurotoxicity in Albino CF1 mouse at 300 mg/kg, ip after 4 hrs by Rotarod test. Also on record: dose 300 mg/kg, route intraperitoneal. The conditions noted are these: in vivo. The class given is toxicity, organism-based. Put shortly:
as §3
As to `Cc1ccc(C)c(NC(=O)CCCN2C(=O)c3ccccc3C2=O)c1`, the result was Active.

For the compound `O=C(CCCN1C(=O)c2ccccc2C1=O)Nc1ccccc1Br`, the Activity result is reported as “Not Active”.

`C/C(=N/NC(=O)CCCN1C(=O)c2ccccc2C1=O)c1ccc(O)cc1`: the Activity result was “Not Active”.

Regarding `CC/C(C)=N/NC(=O)CCCN1C(=O)c2ccccc2C1=O`, the Activity entry is on record as “Not Active”.

As for `C/C(=N/NC(=O)CCCN1C(=O)c2ccccc2C1=O)c1cccc(N)c1`, the Activity entry is “Not Active”.

For the compound `CCC1(C)CC(=O)NC1=O` (configuration not stated) [ETHOSUXIMIDE], the Activity result is “Not Active”.

Turning to `Cc1ccc(NC(=O)CCCN2C(=O)c3ccccc3C2=O)cc1`, the result was Active.

As for `O=C(CCCN1C(=O)c2ccccc2C1=O)Nc1cccc(F)c1`, the Activity entry is on record as “Not Active”.

Another data set deals with Mus musculus. Briefly: Anticonvulsant activity against intraperitoneal picrotoxin-induced seizure in Albino CF1 mouse at 300 mg/kg, ip after 0.5 hrs. Set-up: dose 300 mg/kg. Format: functional, organism-based.
Conditions: not given
Put shortly: as §1
On to `Cc1ccc(C)c(NC(=O)CCCN2C(=O)c3ccccc3C2=O)c1`, for which the result was Active.

With `CC/C(C)=N/NC(=O)CCCN1C(=O)c2ccccc2C1=O`, the result was Active.

For `C/C(=N/NC(=O)CCCN1C(=O)c2ccccc2C1=O)c1cccc(N)c1`, the outcome was inactive.

As to `CCC1(C)CC(=O)NC1=O` (configuration not stated) [ETHOSUXIMIDE], the outcome was inactive.

For `Cc1ccc(NC(=O)CCCN2C(=O)c3ccccc3C2=O)cc1`, the result was Active.

On to `O=C(CCCN1C(=O)c2ccccc2C1=O)Nc1cccc(F)c1`, for which the result was Active.

The next data set deals with Mus musculus. The data set is described as follows: Anticonvulsant activity against subcutaneous pentylenetetrazole-induced seizure in Albino CF1 mouse at 300 mg/kg, ip after 0.5 hrs. The class given is functional, organism-based.
Conditions: not given
Set-up: dose 300 mg/kg. Put shortly: as §2
Consider `Cc1ccc(C)c(NC(=O)CCCN2C(=O)c3ccccc3C2=O)c1`, for which the result was inactive.

Consider `O=C(CCCN1C(=O)c2ccccc2C1=O)Nc1ccccc1Br`, for which the result was inactive.

For `C/C(=N/NC(=O)CCCN1C(=O)c2ccccc2C1=O)c1ccc(O)cc1`, the outcome was inactive.

Take `CC/C(C)=N/NC(=O)CCCN1C(=O)c2ccccc2C1=O`: the outcome was inactive.

With `C/C(=N/NC(=O)CCCN1C(=O)c2ccccc2C1=O)c1cccc(N)c1`, the outcome was inactive.

For `CCC1(C)CC(=O)NC1=O` (configuration not stated) [ETHOSUXIMIDE], the outcome was Active.

`Cc1ccc(NC(=O)CCCN2C(=O)c3ccccc3C2=O)cc1`: the outcome was inactive.

Turning to `O=C(CCCN1C(=O)c2ccccc2C1=O)Nc1cccc(F)c1`, the result was inactive.

The next data set deals with Mus musculus. Briefly: Anticonvulsant activity against subcutaneous strychnine-induced seizure in Albino CF1 mouse at 300 mg/kg, ip after 4 hrs. Format: functional, organism-based. Also on record: dose 300 mg/kg.
Conditions: not given
Put shortly:
as §2
As for `Cc1ccc(C)c(NC(=O)CCCN2C(=O)c3ccccc3C2=O)c1`, the outcome was Active.

Consider `O=C(CCCN1C(=O)c2ccccc2C1=O)Nc1ccccc1Br`, for which the result was inactive.

Consider `C/C(=N/NC(=O)CCCN1C(=O)c2ccccc2C1=O)c1ccc(O)cc1`, for which the result was inactive.

As to `CC/C(C)=N/NC(=O)CCCN1C(=O)c2ccccc2C1=O`, the outcome was inactive.

With `C/C(=N/NC(=O)CCCN1C(=O)c2ccccc2C1=O)c1cccc(N)c1`, the result was inactive.

Turning to `CCC1(C)CC(=O)NC1=O` (configuration not stated) [ETHOSUXIMIDE], the result was inactive.

In the case of `Cc1ccc(NC(=O)CCCN2C(=O)c3ccccc3C2=O)cc1`, the result was inactive.

Take `O=C(CCCN1C(=O)c2ccccc2C1=O)Nc1cccc(F)c1`: the outcome was Active.

For the next data set, the system named is Mus musculus. Briefly: Neurotoxicity in Albino CF1 mouse at 300 mg/kg, ip after 0.5 hrs by Rotarod test. The class given is toxicity, organism-based. Set-up: dose 300 mg/kg, route intraperitoneal. The conditions noted are these: in vivo. Put shortly: as §3
Consider `O=C(CCCN1C(=O)c2ccccc2C1=O)Nc1ccccc1Br`, for which the Activity entry is “Not Active”.

`C/C(=N/NC(=O)CCCN1C(=O)c2ccccc2C1=O)c1ccc(O)cc1`: the Activity result is on record as “Not Active”.

Regarding `CC/C(C)=N/NC(=O)CCCN1C(=O)c2ccccc2C1=O`, the Activity entry is reported as “Not Active”.

Take `C/C(=N/NC(=O)CCCN1C(=O)c2ccccc2C1=O)c1cccc(N)c1`: the Activity result is given as “Not Active”.

On to `CCC1(C)CC(=O)NC1=O` (configuration not stated) [ETHOSUXIMIDE], for which the Activity entry is given as “Not Active”.

Regarding `Cc1ccc(NC(=O)CCCN2C(=O)c3ccccc3C2=O)cc1`, the Activity entry was “Not Active”.

With `O=C(CCCN1C(=O)c2ccccc2C1=O)Nc1cccc(F)c1`, the result was Active.

Another data set relates to Mus musculus. The data set is described as follows: Anticonvulsant activity against subcutaneous strychnine-induced seizure in Albino CF1 mouse at 100 mg/kg, ip after 0.5 hrs. Format: functional, organism-based. Set-up: dose 100 mg/kg.
Conditions: not given
Put shortly:
as §2
Consider `C/C(=N/NC(=O)CCCN1C(=O)c2ccccc2C1=O)c1ccc(O)cc1`, for which the result was Active.
